According to the array DNA melting data of Ke et al. (doi:10.1101/2024.01.08.574731):

Tests used:
[1] = melting temperature; fluorescence melt of hairpins on a sequencing array, two-state fit, raised by 9.35 °C to match UV melts; details: sodium 0.088 M
Method in brief: (§1)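 Folding enthalpy and melting temperature come from bootstrapped two-state fits to Cy3 fluorescence of library hairpins carrying annealed Cy3 and quencher oligos on a sequenced MiSeq flow cell. Imaging was done in 50 mM Na-HEPES pH 8.0, 25 mM NaCl, stepping by 2.5 °C up to 60 °C, and signals were normalised to pre-quench Cy3 and to control constructs. Results of four replicates were combined by inverse variance, and fitted temperatures were raised by 9.35 °C to match UV melts.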

[2] = folding enthalpy; higher = less favourable; fluorescence melt of hairpins on a sequencing array, two-state fit; details: sodium 0.088 M
Method in brief: as §1

Row | Sequence | Tm [1] | folding enthalpy [2]
1 | GTGAGGTCGAAAGACCAC (((..(((....)))))) | 48.9 °C | -13 kcal/mol
2 | CCAACGAAAGTTGG (((((....))))) | 58 °C | -25.4 kcal/mol
3 | GATACGACGAAAGTCATC (((..(((....)))))) | 24.6 °C | -10.6 kcal/mol
4 | GGCCCACCGAAAGGTGCC (((..(((....)))))) | 34.2 °C | -9.96 kcal/mol
5 | GCCTTGCGAAAGCATTGC ((..(((....)))..)) | 48.2 °C | -11.4 kcal/mol
6 | GTAGCTGGAAACGGTTAC (((.(.(....).).))) | 28.9 °C | -18.7 kcal/mol
7 | GATCGCCTGCGCGATC ((((((....)))))) | 67.2 °C | -32 kcal/mol
8 | GCACACGGAAACGCGTGC ((((.((....)).)))) | 57 °C | -47.3 kcal/mol
9 | GGTATTGGAAACAATATC (.(((((....))))).) | 37.1 °C | -24.9 kcal/mol
10 | GGATCTTCGAAAGAATCC (((..(((....)))))) | 25.8 °C | -10.7 kcal/mol
11 | GATCGCCGATGCGATC ((((((....)))))) | 66.6 °C | -32 kcal/mol
12 | GATCAAAGAATTGATC ((((((....)))))) | 40 °C | -21.8 kcal/mol
13 | GCCGGTGGAAACACCAGC ((.((((....)))).)) | 48.4 °C | -21.5 kcal/mol
14 | GAGCGGCGAAAGCCACTC (((.(((....))).))) | 58 °C | -24.5 kcal/mol
15 | GATCTTGTGCAAGATC ((((((....)))))) | 46.4 °C | -47 kcal/mol
16 | GAACCGGGAAACCGATTC (((.(((....))).))) | 39.2 °C | -26.4 kcal/mol
17 | GGAATCACGAAAGTGTCC (((..(((....)))))) | 30.5 °C | -11.5 kcal/mol
18 | GATCTGATCTCAGATC ((((((....)))))) | 51.1 °C | -37.1 kcal/mol
19 | GAAAGCGAAAGCTGTTC ((((((....))).))) | 34.1 °C | -10.8 kcal/mol
20 | GTCCGCGGAAACGTGGAC ((((.((....)).)))) | 62 °C | -43.5 kcal/mol
21 | GTGGTCACGAAAGTGCAC (((..(((....)))))) | 39.9 °C | -16.1 kcal/mol
22 | GGACTCCGAAAGGACTCC (((.(((....))).))) | 39.2 °C | -21.1 kcal/mol
23 | GTCCGACGAAAGTCGAC (((.(((....)))))) | 44.7 °C | -13.2 kcal/mol

Row | Sequence | Tm [1] | folding enthalpy [2]
24 | GCTGGTCGAAAGACAGC (((.(((....)))))) | 54.7 °C | -27.3 kcal/mol
25 | GATCGAAATCTCGATC ((((((....)))))) | 48.7 °C | -32.7 kcal/mol
26 | GCGACATTCGC ((((...)))) | 52.3 °C | -14 kcal/mol
27 | GATCACTATCGTGATC ((((((....)))))) | 55.1 °C | -41.2 kcal/mol
28 | GATGGTGGAAACGTCATC ((((..(....)..)))) | 33.3 °C | -19.6 kcal/mol
29 | GATCGTTGAACGATC ((((((...)))))) | 53.6 °C | -32.2 kcal/mol
30 | GTTGGTGAAAACCAAC ((((((....)))))) | 58.5 °C | -37 kcal/mol
31 | GGAAGTCGAAAGACATCC (((.(((....))).))) | 48.2 °C | -25.2 kcal/mol
32 | GGCACTGCGAAAGCAGCC (((..(((....)))))) | 35.9 °C | -8.74 kcal/mol
33 | GGTCGAGGAAACCCGACC (((((.(....).))))) | 54.1 °C | -49.6 kcal/mol
34 | GATCACCCCCGTGATC ((((((....)))))) | 55 °C | -36 kcal/mol
35 | GATCCCTTAAGGGATC ((((((....)))))) | 65.6 °C | -39.4 kcal/mol
36 | GCTCTGCGAAAGCAACGC ((..(((....)))..)) | 31.8 °C | -9.7 kcal/mol
37 | GAAGCCGAAAGGCTCTTC ((((((....)))..))) | 56.6 °C | -20.8 kcal/mol
38 | GAGCGACGAAAGTCACTC (((.(((....))).))) | 52.2 °C | -25.9 kcal/mol
39 | GATCAAACGCTTGATC ((((((....)))))) | 41.5 °C | -29.5 kcal/mol
40 | GGAAGGGCGAAAGCCTCC (((..(((....)))))) | 41.1 °C | -11.2 kcal/mol
41 | GTGAGCGAAAGCTCCCAC ((((((....)))..))) | 36.4 °C | -8.27 kcal/mol
42 | GCTCTACGAAAGTACAGC (((.(((....))).))) | 35.5 °C | -21.5 kcal/mol
43 | CCGATGAAAATCGG (((((....))))) | 55.6 °C | -21.4 kcal/mol
44 | CGAGCGGAAACGCAGTCG ((((((....)))..))) | 38.1 °C | -13.6 kcal/mol
45 | GATCAAGCTATTGATC ((((((....)))))) | 50.2 °C | -40.8 kcal/mol
46 | GACGCCGAAAGGCACGTC ((((((....)))..))) | 48.5 °C | -13.4 kcal/mol
